Experimental data from ChEMBL document CHEMBL1629691, “Intrapulmonary pharmacokinetics and pharmacodynamics of micafungin in adult lung transplant patients” (Antimicrob Agents Chemother, 2010).
Numbered stars: 1 amine (or outer) side, 2 acyl side, 3 side chain; on linkers, the order of the positions; unused ones are H or OH. Bridge positions count the residues as written; N and C are the ends. Square brackets hold non-standard residues; d marks the D form. Peptide text beside a SMILES is read from it. * marks the point of attachment. hTyr(3S-OH,4S-OH,3'-OSO3H) = N[C@H](C(=O)O)[C@H](O)[C@@H](O)c1ccc(O)c(OS(=O)(=O)O)c1; Orn(4R-OH,5R-OH) = O=C([C@H](C[C@@H](O)[C@@H](O)N[*:3])N[*:1])[*:2]; Pro(3S-OH,4S-Me) = C[C@H]1CN[C@H](C(=O)O)[C@H]1O; X1 = CCCCCOc1ccc(-c2cc(-c3ccc(C(=O)*)cc3)no2)cc1; Gln(3R-OH) = NC(=O)C[C@@H](O)[C@H](N)C(=O)O; Hyp = O=C(O)[C@@H]1C[C@@H](O)CN1

Key:
[1] = Drug level in epithelial lining fluid of lung transplant recipient invasive aspergillosis patient at 150 mg, iv QD for 4 consecutive days measured after 3 hrs post last dose by HPLC; format: ADME, organism-based; settings: human, read-out: Drug uptake
Outline: (§1)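 150-mg IV micafungin, then bronchoscopy with BAL (20-ml saline aliquots) at the stated time after the dose. Blood was drawn in heparin at the same time. The BAL fluid was spun at 400 × g for 5 min at 4°C; supernatant and cell pellet were frozen at −80°C. Micafungin was measured by solid-phase extraction and C8 HPLC with UV detection at 271.5 nm, using anidulafungin as internal standard.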

[2] = Ratio of drug level in alveolar cell to plasma of lung transplant recipient invasive aspergillosis patient at 150 mg, iv QD for 4 consecutive days measured after 8 hrs post last dose; format: ADME, organism-based, Pneumocyte; settings: human, alveolar cells / plasma
[3] = Drug level in alveolar cells of lung transplant recipient invasive aspergillosis patient at 150 mg, iv single dose measured after 5 hrs post dose by HPLC; settings: human, read-out: Drug uptake
Homo sapiens = assay: Hepatotoxicity in lung transplant recipient invasive aspergillosis patient assessed as serum ALT level at 150 mg, iv measured post last dose; settings: in vivo
[4] = Ratio of drug level in alveolar cell to plasma of lung transplant recipient invasive aspergillosis patient at 150 mg, iv QD for 4 consecutive days measured after 24 hrs post last dose; format: ADME, organism-based, Pneumocyte; settings: human, alveolar cells / plasma
[5] = Ratio of drug level in epithelial lining fluid to plasma in lung transplant recipient invasive aspergillosis patient at 150 mg, iv QD for 4 consecutive days measured after 3 hrs post last dose; format: ADME, organism-based; settings: human
[6] = Drug level in epithelial lining fluid of lung transplant recipient invasive aspergillosis patient at 150 mg, iv QD for 4 consecutive days measured after 8 hrs post last dose by HPLC; format: ADME, organism-based; settings: human, read-out: Drug uptake; outline: as §1
[7] = Ratio of AUC (0 to 24 hrs) in lung transplant recipient invasive aspergillosis patient plasma to MIC90 for Aspergillus fumigatus; format: functional
[8] = Ratio of drug level in epithelial lining fluid to plasma in lung transplant recipient invasive aspergillosis patient at 150 mg, iv measured after 5 hrs post last dose; settings: human
[9] = Drug level in alveolar cells of lung transplant recipient invasive aspergillosis patient at 150 mg, iv QD for 4 consecutive days measured after 5 hrs post last dose by HPLC; format: ADME, organism-based, Pneumocyte; settings: human, read-out: Drug uptake; outline: as §1
[10] = Ratio of drug level in alveolar cell to plasma of lung transplant recipient invasive aspergillosis patient at 150 mg, iv QD for 4 consecutive days measured after 3 hrs post last dose; format: ADME, organism-based, Pneumocyte; settings: human, alveolar cells / plasma
[11] = Clearance in lung transplant recipient invasive aspergillosis patient at 150 mg, iv QD for 4 consecutive days by HPLC; format: ADME, organism-based; settings: human, in vivo
[12] = Ratio of AUC (0 to 24 hrs) in lung transplant recipient invasive aspergillosis patient epithelial lining fluid to MIC90 for Aspergillus fumigatus; format: functional
[13] = Cmax in epithelial lining fluid of lung transplant recipient invasive aspergillosis patient at 150 mg, iv QD for 4 consecutive days by HPLC; format: ADME, organism-based; parameters: dose 150 mg, route intravenous; settings: human
Outline: (§2)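 150-mg IV dose; BAL at 3, 5, 8, 18 or 24 h after the dose, about 4 subjects per time group. Plasma, ELF and alveolar cell drug was measured by reversed-phase HPLC with UV detection. Values were averaged per time point. Cmax is the highest mean over the five groups; Tmax is the mean dose-to-BAL time of that group.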

[14] = Drug level in lung transplant recipient invasive aspergillosis patient plasma at 150 mg, iv QD for 4 consecutive days measured after 5 hrs post last dose by HPLC; format: ADME, organism-based; settings: human, read-out: Drug uptake; outline: as §1
[15] = Ratio of Cmax in lung transplant recipient invasive aspergillosis patient epithelial lining fluid to MIC90 for Aspergillus fumigatus; format: functional
[16] = Drug level in lung transplant recipient invasive aspergillosis patient plasma at 150 mg, iv QD for 4 consecutive days measured after 24 hrs post last dose by HPLC; format: ADME, organism-based; settings: human, read-out: Drug uptake; outline: as §1
[17] = Drug level in lung transplant recipient invasive aspergillosis patient epithelial lining fluid at 150 mg, iv QD for 4 consecutive days measured after 18 hrs post last dose by HPLC; format: ADME, organism-based; settings: human, read-out: Drug uptake; outline: as §1
[18] = Tmax in lung transplant recipient invasive aspergillosis patient plasma at 150 mg, iv QD for 4 consecutive days by HPLC; format: ADME, organism-based; settings: human; outline: as §2
[19] = Ratio of drug level in epithelial lining fluid to plasma in lung transplant recipient invasive aspergillosis patient at 150 mg, iv QD for 4 consecutive days measured after 24 hrs post last dose; format: ADME, organism-based; settings: human
[20] = AUC (0 to 24 hrs) in epithelial lining fluid of lung transplant recipient invasive aspergillosis patient plasma at 150 mg, iv administered as single dose; format: ADME, organism-based; parameters: time < 24 hr, dose 150 mg, route intravenous; settings: human
Outline: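 Single 150-mg IV dose in adult lung transplant recipients. Plasma, ELF (epithelial lining fluid) and alveolar cell concentrations were measured by HPLC at the time of bronchoscopy. AUC0-24 came from a population model: a linear four-compartment model fit to all compartments, with the plasma two-compartment model used for the plasma profile.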

[21] = Drug level in alveolar cells of lung transplant recipient invasive aspergillosis patient at 150 mg, iv QD for 4 consecutive days measured after 18 hrs post last dose by HPLC; format: ADME, organism-based, Pneumocyte; settings: human, read-out: Drug uptake; outline: as §1
[22] = Tmax in epithelial lining fluid of lung transplant recipient invasive aspergillosis patient at 150 mg, iv QD for 4 consecutive days by HPLC; format: ADME, organism-based; settings: human; outline: as §2
[23] = Drug level in lung transplant recipient invasive aspergillosis patient plasma at 150 mg, iv QD for 4 consecutive days measured after 18 hrs post last dose by HPLC; format: ADME, organism-based; settings: human, read-out: Drug uptake; outline: as §1
[24] = Drug level in epithelial lining fluid of lung transplant recipient invasive aspergillosis patient at 150 mg, iv single dose measured after 5 hrs post dose by HPLC; settings: human, read-out: Drug uptake

## CCCCCOc1ccc(-c2cc(-c3ccc(C(=O)N[C@H]4C[C@@H](O)[C@@H](O)NC(=O)[C@@H]5[C@@H](O)[C@@H](C)CN5C(=O)[C@H]([C@H](O)CC(N)=O)NC(=O)[C@H]([C@H](O)[C@@H](O)c5ccc(O)c(OS(=O)(=O)O)c5)NC(=O)[C@@H]5C[C@@H](O)CN5C(=O)[C@H]([C@@H](C)O)NC4=O)cc3)no2)cc1 [MICAFUNGIN] (X1-[Orn(4R-OH,5R-OH)]T[Hyp][hTyr(3S-OH,4S-OH,3'-OSO3H)][Gln(3R-OH)][Pro(3S-OH,4S-Me)]; lactam 1-C)
[1]
  concentration at 3 h: 40 ng/mL
[2]
  Kp at 8 h: 1.23
[3]
  concentration at 5 h: 2840 ng/mL
Homo sapiens
  Activity: 41.6 IU/L
[4]
  Kp at 24 h: 6.22
[5]
  Kp at 3 h: 0.01
[6]
  concentration at 8 h: 50 ng/mL
[7]
  Ratio: 5077
[8]
  Kp at 5 h: 0.15
[9]
  concentration at 5 h: 53300 ng/mL
[10]
  Kp at 3 h: 1.53
[11]
  clearance: 21.8 mL/min
[12]
  Ratio: 923.1
[13]
  Cmax: 1380 ng/mL
[14]
  concentration at 5 h: 5380 ng/mL
[15]
  Ratio: 88.5
[16]
  concentration at 24 h: 1570 ng/mL
[17]
  concentration at 18 h: 80 ng/mL
[18]
  Tmax: 4 h
[19]
  Kp at 24 h: 1.1
[20]
  AUC(0-t) at 24 h: 14400 ng·h/mL
[21]
  concentration at 18 h: 17400 ng/mL
[22]
  Tmax: 24.2 h
[23]
  concentration at 18 h: 2380 ng/mL
[24]
  concentration at 5 h: 710 ng/mL
